Shown is part of a subset that was picked to be rich in hits.
IDH1 mut inh – inhibitors of IDH1 R132H reductase, primary screen, biochemical, plate reader, single point; diaphorase/resazurin fluorescence, 60 min; AID 624101, 2012; Isocitrate dehydrogenase [NADP] cytoplasmic (Homo sapiens), O75874; 70,000 tested, 0.18% active; inhibition, % at 10 µM; in the data active means inhibition above about 34%; inconclusive means no clear call, values can overlap the other calls; inactive means below about 11%;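 further: 0% = DMSO and 100% = no enzyme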
T cruzi growth-1 – T. cruzi intracellular proliferation inhibitors, primary screen, cell-based, beta-gal Tulahuen parasites, NIH3T3 host, luminescence; T. cruzi beta-gal in NIH3T3, GalScreen luminescence, 90 h; inhibition, % at 8.34 µM; 77,000 tested, 5.9% active;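 active means mean inhibition above about 93%, with at least 55% of replicates each passing it, limit read from the data, passing the limit was not always enough; inconclusive means only one of those two conditions holds; inactive means neither condition holds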
GASC1 inh – inhibitors of GASC-1 (KDM4C) histone demethylase, primary screen, biochemical, single concentration HTS | GST-KDM4C 2-372, H3K9me3 peptide, LANCE TR-FRET | AID 720574, 2013 | inhibition, % at 12.5 µM | 96,000 tested, 0.15% active | Lysine-specific demethylase 4C (Homo sapiens), Q9H3R0;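 active means mean replicate inhibition above about 25%, with at least 55% of replicates also reaching it, limit read from the data, passing the limit was not always enough; inconclusive means only one of those two conditions met; inactive means neither condition met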
Target sequence (Q9H3R0 2-372 limits assumed): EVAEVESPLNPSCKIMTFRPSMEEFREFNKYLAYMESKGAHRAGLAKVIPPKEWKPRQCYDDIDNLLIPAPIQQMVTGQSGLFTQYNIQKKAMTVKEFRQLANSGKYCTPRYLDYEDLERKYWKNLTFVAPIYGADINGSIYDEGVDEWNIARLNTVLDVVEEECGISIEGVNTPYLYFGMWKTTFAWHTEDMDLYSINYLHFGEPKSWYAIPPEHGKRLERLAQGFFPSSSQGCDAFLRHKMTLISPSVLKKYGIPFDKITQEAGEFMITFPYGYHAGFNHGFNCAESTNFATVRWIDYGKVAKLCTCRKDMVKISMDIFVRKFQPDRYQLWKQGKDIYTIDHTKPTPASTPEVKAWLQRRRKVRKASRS
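System: N-terminal GST-fused human GASC-1 (KDM4C) fragment, residues 2-372 / Amount: 10 nM GST-KDM4C in enzyme reaction / Also added: H3K9me3 peptide with Fe(II)/2OG / Times: 30 min demethylation and 1 h detection at room temperature / Signal: LANCE TR-FRET / Read-out basis: Fall in 671/618 emission ratio as inhibition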
T cruzi growth-2 – T. cruzi intracellular proliferation inhibitors, confirmation, cell-based, NIH3T3 host, beta-gal parasite, luminescence, cherry-pick; shares compounds with T cruzi growth-1; T. cruzi beta-gal in NIH3T3, GalScreen luminescence, 90 h; inhibition, % at 8.35 µM; 5,600 tested, 72% active; AID 651739, 2012;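 active means mean replicate inhibition above about 95% and at least 55% of replicates individually reaching it, limit read from the data; inconclusive means only one of the two criteria is met; inactive means neither criterion is met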
T cruzi growth-3 – inhibitors of intracellular T. cruzi replication, confirmation, NIH3T3 host cells, beta-gal parasites, cherry-pick, set 2; shares compounds with T cruzi growth-1; inhibition, % at 2.09 µM; 5,600 tested, 21% active; AID 651740, 2012; T. cruzi beta-gal in NIH3T3, GalScreen luminescence, 90 h;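 active means mean inhibition above about 95%, with at least 55% of replicates also reaching it, limit read from the data; inconclusive means meets just one of the two conditions; inactive means meets neither condition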;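 further: plate controls were neutral control median for no effect and positive control median for full effect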
3T3 cytotox – cytotoxicity in mouse NIH/3T3 fibroblasts, confirmation, cytotoxicity control for T. cruzi proliferation inhibitor project, cell-based, cherry-pick, single point | shares compounds with T cruzi growth-1 | NIH/3T3 viability, CellTiter-Glo ATP luminescence, 90 h | cytotoxicity (signal decrease), % at 8.35 µM | 5,600 tested, 14% active | AID 651742, 2012;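 active means mean signal decrease across replicates above about 35% based on untreated-well scatter, with enough replicates individually passing, limit read from the data; inconclusive means no rule stated though some were filed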;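 further: 0% = median of neutral control wells and 100% = median of positive control wells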
NIH3T3 tox 2 – NIH/3T3 fibroblast cytotoxicity, confirmation, cytotoxicity control, cell-based, cherry-pick, single point, set 2. shares compounds with T cruzi growth-1. NIH/3T3 viability, CellTiter-Glo ATP luminescence, 90 h. inhibition, % at 24.9 µM. 5,600 tested, 56% active. AID 651744, 2012;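 active means mean loss of cell viability signal at or above a set limit, and enough replicates individually reaching it; inconclusive means meets only the mean limit or only the replicate share; inactive means meets neither condition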;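 further: 0% = median of neutral control wells and 100% = median of positive control wells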
Active calls of the source: *; ? = inconclusive; . = no result shown.

SMILES | IDH1 mut inh | T cruzi growth-1 | GASC1 inh | T cruzi growth-2 | T cruzi growth-3 | 3T3 cytotox | NIH3T3 tox 2
CO[C@@H]1CN(C)C(=O)c2cc(NC(=O)Nc3ccccc3F)ccc2OC[C@@H](C)N(Cc2ccccc2F)C[C@H]1C | 0 | 52 | 2 | . | . | . | .
C[C@@H]1CN([C@H](C)CO)S(=O)(=O)c2ccc(C3=CCCCC3)cc2O[C@@H]1CN(C)C(=O)C1CCCCC1 | . | 127* | -2 | 96* | 92 | 30 | 102*
Cc1sc2ncnc(SCC(=O)Nc3nsc(-c4ccccc4)n3)c2c1C | 0 | . | . | . | . | . | .
Cc1cccc(-c2ccc([C@H]3[C@H]4CN(C(=O)c5ccc6c(c5)OCO6)CCCCN4[C@H]3CO)cc2)c1 | . | 116* | 0 | 105* | 57 | 31 | 106*
C[C@@H]1CN([C@H](C)CO)C(=O)c2cc(C#CCc3ccccc3)cnc2O[C@@H]1CN(C)Cc1cccc(F)c1 | 0 | -5 | 0 | . | . | . | .
CC(C)C#Cc1ccc2c(c1)O[C@@H](CN(C)C(=O)c1cccc(F)c1)[C@H](C)CN([C@@H](C)CO)S2(=O)=O | 6 | 107* | -1 | 110* | 27 | 27 | 60*
CC(C)CC#Cc1ccc2c(c1)O[C@@H](CN(C)C(=O)Nc1ccccc1)[C@H](C)CN([C@H](C)CO)S2(=O)=O | 8 | 121* | 1 | 108* | 93 | 23 | 88*
C[C@H](O)C#Cc1ccc([C@@H]2[C@@H](CO)N3CCCCN(S(=O)(=O)c4ccccc4)C[C@H]23)cc1 | . | 111* | -1 | 61 | -18 | 16 | 8
Cc1ccc(S(=O)(=O)NC2c3cccc4cccc(c34)C2Sc2nnnn2-c2ccccc2)cc1 (centres undefined) | 0 | . | . | . | . | . | .
C[C@H](CO)N1C[C@H](C)[C@H](CN(C)C(=O)C2CCCCC2)Oc2cc(C#CCN(C)C)ccc2S1(=O)=O | . | . | 1 | . | . | . | .
C[C@@H]1CN([C@@H](C)CO)C(=O)c2cccc(NC(=O)c3cnccn3)c2O[C@@H]1CN(C)Cc1ccc2c(c1)OCO2 | . | 97* | 0 | 52 | 5 | 29 | 50*
CS(=O)(=O)N(CC(=O)Nc1cccc(Br)c1)c1ccc(F)c(Cl)c1 | -1 | . | . | . | . | . | .
C[C@@H]1CN([C@@H](C)CO)S(=O)(=O)c2ccc(C#CCN(C)C)cc2O[C@H]1CN(C)Cc1ccc(F)cc1 | 0 | 113* | 2 | ? | 91 | 51* | 103*
CCCc1ccc(-c2cc(C(=O)NCc3cccnc3)c3ccccc3n2)cc1 | 4 | . | . | . | . | . | .
O=C(COc1ccc(S(=O)(=O)N2CCCCC2)cc1)Nc1ccc2c(c1)OCCO2 | 1 | . | . | . | . | . | .
COc1ccccc1C#Cc1ccc2c(c1)[C@H]1[C@H](CCN1C(=O)c1ccncc1)[C@@H](CO)N2 | . | . | 0 | . | . | . | .
Cc1ccc(N(CC(=O)Nc2c(C)cc(C)cc2C)S(C)(=O)=O)cc1 | 0 | . | . | . | . | . | .
CCCC#Cc1ccc([C@H]2[C@H](CO)N3CCCCN(Cc4cncnc4)C[C@@H]23)cc1 | . | 55 | 0 | . | . | . | .
CCC(C)CCC(O)C1=C(C)C(O)OC1=O (centres undefined) | 0 | . | . | . | . | . | .
C[C@H]1CN([C@@H](C)CO)S(=O)(=O)c2ccc(C#Cc3ccc(F)cc3)cc2O[C@H]1CN(C)S(=O)(=O)c1ccc(F)cc1 | 0 | 107* | 1 | 105* | ? | 8 | 1
COCC#Cc1ccc2c(c1)O[C@H](CN(C)Cc1ccccc1)[C@@H](C)CN([C@@H](C)CO)S2(=O)=O | -1 | ? | -2 | 102* | 72 | 21 | 104*

Screens (PubChem BioAssay)
